Laboratory results: ChEMBL document CHEMBL4715800, “Synthesis and Antiviral Evaluation of Octadecyloxyethyl Benzyl 9-[(2-Phosphonomethoxy)ethyl]guanine (ODE-Bn-PMEG), a Potent Inhibitor of Transient HPV DNA Amplification” (J Med Chem, 2016)

Experiments:
[1] = Inhibition of HSV2 replication in HFF cells incubated for 7 days; type: functional, cell-based, Human alphaherpesvirus 2
[2] = Selectivity index, ratio of CC50 for HEK293 cells to EC50 for inhibition of HPV-16 DNA amplification in HEK293 cells
Outline: (§1)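 Ratio CC50/EC50 in HEK-293 cells. CC50 is by CellTiter-Glo. EC50 is by qPCR of HPV-11 or HPV-16 ori-plasmid amplification in cells cotransfected with type-matched E1/E2 expression vectors.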

[3] = Inhibition of HIV1 92US727 replication in PHA-P-stimulated human PBMCs incubated for 7 days by reverse transcriptase activity based assay; type: functional, cell-based, Human immunodeficiency virus 1, PBMC
Outline: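 Human PBMCs infected with a clinical HIV-1 isolate, with AZT as the positive control. Results are the mean of three replicates.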

[4] = Inhibition of HPV-16 DNA amplification in HEK293 cells incubated for 48 hrs by qPCR analysis; type: functional, cell-based, Human papillomavirus 16
Outline: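 HEK-293 cells cotransfected with an HPV-16 origin-containing plasmid and HPV-16 E1 and E2 expression vectors, then treated with drug dilutions and incubated. Ori-plasmid amplification quantified by real-time qPCR; EC50 calculated from at least three independent experiments.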

[5] = Inhibition of HPV-11 DNA amplification in C-33-A cells incubated for 48 hrs by luciferase reporter gene assay; type: functional, cell-based, human papillomavirus 11; details: for EC50: c-33-a; for EC90: time 48 hrs
Outline: (§2)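 HPV-negative cervical cancer C33A cells transiently transfected with type-matched HPV-11, -16 or -18 E1 and E2 expression vectors plus an ori-plasmid carrying a NanoLuc reporter. After drug dilutions and incubation, ori-plasmid replication is read as the rise in luciferase activity and EC50 is determined. Cytotoxicity (CC50) is measured in C33A cells by CellTiter-Glo.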

[6] = Selectivity index, ratio of CC50 for human PBMC to EC50 for inhibition of HIV1 92US727 replication in PHA-P-stimulated human PBMCs; type: toxicity
Outline: (§3)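 Human PBMCs infected with a clinical HIV-1 isolate, with AZT as positive control. EC50 and CC50 reported as mean ± SD of three replicates; selectivity index = CC50/EC50.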

[7] = Selectivity index, ratio of CC50 for C-33-A cells to EC90 for inhibition of HPV-18 DNA amplification in C-33-A cells
Outline: (§4)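 Ratio CC50/EC90. CC50 is from CellTiter-Glo cytotoxicity in C33A cells. EC90 is from NanoLuc luciferase readout of HPV-16 or -18 ori-plasmid replication in C33A cells cotransfected with type-matched E1/E2 vectors.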

[8] = Inhibition of HPV-16 DNA amplification in C-33-A cells incubated for 48 hrs by luciferase reporter gene assay; type: functional, cell-based, Human papillomavirus 16; details: for EC50: c-33-a; for EC90: time 48 hrs; outline: as §2
HFF = assay: (§5) Cytotoxicity in HFF cells incubated for 7 days by CellTiter-Glo assay; type: cell-based; details: human, hff, 168 h; time 7 day
[9] = Selectivity index, ratio of CC50 for C-33-A cells to EC90 for inhibition of HPV-16 DNA amplification in C-33-A cells; outline: as §4
[10] = Selectivity index, ratio of CC50 for C-33-A cells to EC90 for inhibition of HPV-11 DNA amplification in C-33-A cells
C-33-A = assay: Cytotoxicity in human C-33-A cells by CellTiter-Glo reagent assay; type: cell-based; details: c-33-a; outline: as §2
[11] = Selectivity index, ratio of CC50 for C-33-A cells to EC50 for inhibition of HPV-18 DNA amplification in C-33-A cells
Outline: (§6)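 Ratio CC50/EC50. CC50 is from CellTiter-Glo in C33A cells. EC50 is from NanoLuc luciferase readout of HPV ori-plasmid replication in C33A cells cotransfected with type-matched E1/E2 vectors.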

[12] = Selectivity index, ratio of CC50 for HFF to EC50 for inhibition of HSV2 replication in HFF cells; type: toxicity, cell-based; details: human
[13] = Selectivity index, ratio of CC50 for C-33-A cells to EC50 for inhibition of HPV-11 DNA amplification in C-33-A cells; outline: as §6
[14] = Inhibition of HPV-18 DNA amplification in C-33-A cells incubated for 48 hrs by luciferase reporter gene assay; type: functional, cell-based, human papillomavirus 18; details: for EC50: c-33-a; for EC90: time 48 hrs; outline: as §2
human papillomavirus 11 = assay: Potency index, ratio of EC50 for cidofovir to EC50 for test compound for inhibition of HPV-11 DNA amplification in C-33-A cells incubated for 48 hrs by luciferase reporter gene assay; type: functional
[15] = Selectivity index, ratio of CC50 for HEK293 cells to EC50 for inhibition of HPV-11 DNA amplification in HEK293 cells; outline: as §1
HEK293 = assay: Cytotoxicity in HEK293 cells by CellTiter-Glo assay; details: human, hek293
[16] = Selectivity index, ratio of CC50 for C-33-A cells to EC50 for inhibition of HPV-16 DNA amplification in C-33-A cells; outline: as §6
[17] = Cytotoxicity in human PBMC cells; type: cell-based; outline: as §3
[18] = Inhibition of HPV-11 DNA amplification in HEK293 cells incubated for 48 hrs by qPCR analysis; type: functional, cell-based, human papillomavirus 11
Outline: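 HEK-293 cells cotransfected with an HPV-11 origin-containing plasmid and HPV-11 E1 and E2 expression vectors, then exposed to drug dilutions and incubated. Ori-plasmid amplification is measured by quantitative real-time PCR and EC50 is calculated. At least three independent experiments.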

[19] = Drug uptake in HFF cells at 1 uM incubated for 1 to 48 hrs using [14C]-labelled compound by liquid scintillation counting; type: ADME, cell-based; details: human, TDE = time-dependent effect, time 1-48 hrs
Outline: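 HFF cells exposed to 1 μM [14C]-labelled compound for 1 to 48 h. Cell-associated radioactivity measured in duplicate to assess uptake.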

[20] = as §5; type: cell-based; details: human, HFF cells; time 7 day

| Structure (SMILES) | EC50 ([1]; hff) | Ratio CC50/EC50 [2] | EC50 ([3]; pbmc) | EC50 [4] | EC50 [5] | EC90 [5] | Ratio [7] | EC50 [8] | EC90 [8] | CC50 (HFF) | Ratio [9] | Ratio [10] | Ratio CC50/EC50 [11] | Ratio CC50/EC50 [12] | Ratio CC50/EC50 [13] | EC50 [14] | EC90 [14] | Ratio CC50/EC50 [15] | CC50 (HEK293) | Ratio CC50/EC50 [16] | also measured |
| --- | --- | --- | --- | --- | --- | --- | --- | --- | --- | --- | --- | --- | --- | --- | --- | --- | --- | --- | --- | --- | --- |
| CCCCCCCCCCCCCCCCCCOCCOP(=O)(COCCn1cnc2c(=O)[nH]c(N)nc21)OCc1ccccc1 (stereo in doubt; form 1) | 22 nM | 85 | 2 nM | 200 nM | 180 nM | 720 nM | >17 | 40 nM | 640 nM | 5.2 µM | >16 | 15 | >100 | 240 | 61 | 100 nM | 590 nM | 42 | 17 µM | >250 | Ratio CC50/EC50 ([6]; pbmc): 11; CC50 (C-33-A): ≥ 10 µM; Ratio EC50 (human papillomavirus 11): >300; CC50 ([17]; pbmc): 20 nM |
| CCCCCCCCCCCCCCCCCCOCCOP(=O)(COCCn1cnc2c(=O)[nH]c(N)nc21)OCc1ccccc1 (stereo in doubt; form 2) | 33 nM | 230 | 4 nM | 390 nM | 410 nM | 1400 nM | >14 | 140 nM | 890 nM | 5.4 µM | >11 | >7 | >130 | 160 | >24 | 80 nM | 720 nM | 230 | 91 µM | >71 | CC50 ([17]; pbmc): 70 nM; EC50 [18]: 400 nM |
| CCCCCCCCCCCCCCCCCCOCCOP(=O)(O)COCCn1cnc2c(=O)[nH]c(N)nc21 |  |  |  |  |  |  |  |  |  |  |  |  |  |  |  |  |  |  |  |  | Drug uptake [19]: Tde |
| Cc1cn([C@H]2C[C@H](N=[N+]=[N-])[C@@H](CO)O2)c(=O)[nH]c1=O [ZIDOVUDINE] |  |  |  |  |  |  |  |  |  |  |  |  |  |  |  |  |  |  |  |  | EC50 ([3]; Human immunodeficiency virus 1, 92US727, PBMC, 168 h): 4 nM; selectivity ratio ([6]; PBMCs, read-out: Ratio CC50/EC50): > 250; CC50 ([17]; PBMC cells): > 1000 nM |
| Nc1nc2c(ncn2COCCO)c(=O)[nH]1 [ACYCLOVIR] |  |  |  |  |  |  |  |  |  |  |  |  |  |  |  |  |  |  |  |  | EC50 ([1]; Human alphaherpesvirus 2, HFF, 168 h): 990 nM; CC50 at 168 h [20]: > 300 µM; selectivity ratio ([12]; HFF cells, read-out: Ratio CC50/EC50): > 300 |
